Keap1-Nrf2 PPI: inhibitors of human Keap1-Nrf2 protein-protein interaction; 0.15% of 340,000 active; inhibition, % at 9.4 µM; Keap1 Kelch-Nrf2 peptide fluorescence polarization, 1536-well; Q14145; in the data active = inhibition above about 12%;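 note: human Keap1 Kelch domain with fluorescein labeled Nrf2 9mer peptide probe; higher means more block of Keap1 binding to Nrf2 peptide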
LANA DNA inh: inhibitors of KSHV LANA C-terminal domain DNA binding. AID 504423. 0.078% of 340,000 active. MBP-C-LANA/FAM-LBS DNA binding, fluorescence polarization. inhibition, % at 9 µM;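 active = highest replicate inhibition at or above 60% at 9 µM, even if other replicates fall short; inactive = all replicates below 60% inhibition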
Tn7 DDE FP: disrupts Tn7 cyclic peptide binding to fibrin D-Dimer-E complex; P02675; FP displacement of FITC-Tn7 peptide from fibrin DD(E); 0% = median of compound wells per plate; inhibition, % at 8.3 µM; 0.13% of 370,000 active;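 active = inhibition above the mean of compounds falling within the control limits plus 3 SD of them, cut at about 14% in these data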
Target sequence (P02675 whole entry, looked up): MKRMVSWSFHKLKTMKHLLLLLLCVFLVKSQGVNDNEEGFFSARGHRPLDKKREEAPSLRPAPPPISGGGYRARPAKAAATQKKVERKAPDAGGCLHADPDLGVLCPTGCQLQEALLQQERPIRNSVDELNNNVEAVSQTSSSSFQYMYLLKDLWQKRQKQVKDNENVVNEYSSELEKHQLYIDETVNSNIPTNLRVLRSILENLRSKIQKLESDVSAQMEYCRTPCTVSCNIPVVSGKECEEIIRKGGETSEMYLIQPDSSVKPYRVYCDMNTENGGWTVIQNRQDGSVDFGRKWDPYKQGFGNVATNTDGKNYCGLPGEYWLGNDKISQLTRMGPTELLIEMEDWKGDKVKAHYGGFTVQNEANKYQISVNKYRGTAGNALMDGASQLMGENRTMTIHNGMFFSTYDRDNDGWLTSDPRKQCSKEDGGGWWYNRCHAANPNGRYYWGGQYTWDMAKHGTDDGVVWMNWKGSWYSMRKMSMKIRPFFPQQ
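Assay system: Fibrin-DD(E) protein isolated from polymerized human fibrin clots; read-out basis: percent inhibition; medium: Tris/NaCl/CaCl2 buffer, pH 7.8; signal: FP measurement; incubation: 10 min plus 3 h, room temperature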
RTF Ca sens inh: cardiac RTF calcium desensitization | P19429+P45379 | IANBD-labeled cardiac RTF, Ca2+ fluorescence | inhibition, % at 7.15 µM | 0.12% of 340,000 active | AID 493244;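 active = inhibition above the mean inhibition of all tested compounds plus 3 SD, cut at about 17% in these data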;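 note: assay run at fixed EC70 calcium of 1.6 mM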
RTF Ca sens act: increases calcium sensitivity of human cardiac regulated thin filaments; P19429+P45379; IANBD-labeled TnC RTF fluorescence at EC20 calcium; 0% EC20 calcium, 100% full calcium; activation, % at 7.2 µM; 0.24% of 340,000 active;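 active = activation above the mean over all tested compounds plus 3 SD, cut at about 30% in these data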;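 note: rise in fluorescence read as greater calcium sensitivity of cardiac thin filaments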
Tn6 DDE FP: DD(E)-Tn6 binding inhibition, primary FP screen; P02675; Fibrin DD(E) TRITC-Tn6 fluorescence polarization displacement; inhibition, % at 8.3 µM; 0.21% of 370,000 active; AID 720509;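 active = inhibition above a per-campaign cutoff: mean of compounds within control limits plus 3 SD, cut at about 15% in these data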
DDE Tn6 FP ctr: counter-screen hit for Tn6 peptide-fibrin DD(E) binding disruption | TRITC-Tn6 fluorescence polarization displacement; 0% = median of compound wells, not DMSO | AID 720621 | 2% of 680 active | inhibition, % at 8.3 µM | shares compounds with Tn6 DDE FP;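 active = inhibition above the mean of test compounds lying between the control limits plus 3 SD of those, cut at about 14% in these data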
Tn6 DDE conf: confirmation of inhibitors of Tn6 binding to human fibrin DD(E). shares compounds with Tn6 DDE FP. inhibition, % at 8.3 µM. FP displacement of TRITC-Tn6 peptide from DD(E); 0% = per-plate median of test wells. 10% of 680 active. AID 720631;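 active = inhibition above the mean of compounds lying within the control limits plus 3 SD, cut at about 16% in these data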
A number is an active result; - = inactive; . = not tested or not shown; ! = not confirmed by another sample. Rows were chosen to be rich in hits. Some 0.73% of all compounds tested hit in one or more screens of this group.

SMILES	Keap1-Nrf2 PPI	LANA DNA inh	Tn7 DDE FP	RTF Ca sens inh	RTF Ca sens act	Tn6 DDE FP	DDE Tn6 FP ctr	Tn6 DDE conf
CC(C)(C)S(=O)N1Cc2cc(C(=O)N[C@@H]3CCN(Cc4ccccc4)C3)nc(-c3cccc(-c4cc5ccccc5o4)c3)c2[C@@H]1CCO (some centres undefined)	.	.	-	.	.	-	.	.
O=C(COC(=O)C1CC1)Nc1ccc(OC(F)F)cc1	-	-	-	-	-	15	-	-
CCOC(=O)c1sc(N(Cc2ccccc2)C(=O)COC(=O)c2ccccc2O)nc1C	-	-	-	-	-	-	.	.
COc1cc(N)c2ncccc2c1Br	-	-	-	-	-	19.3	-	-
CC1CCN(C(=O)COC(=O)Cc2c[nH]c3ccccc23)CC1	-	-	-	-	-	21	-	-
Oc1ccc(C[C@H]2CNC(=S)N2CC2CCCN2C[C@H](Cc2ccc(O)cc2)N2C[C@H](Cc3ccc(O)cc3)N(CC3CCCCCC3)C2=S)cc1 (some centres undefined)	-	-	-	-	-	31.0	-	-
COc1cccc(C2CC=C(C(=O)O)CN2S(=O)(=O)c2ccc(C)cc2)c1 (centres undefined)	.	.	-	.	.	-	.	.
O=S(=O)(c1ccc(F)cc1)N1CN(Cc2ccco2)c2nc3ccccc3nc21	-	-	-	-	-	36.3	-	-
NS(=O)(=O)c1ccc(N2CCN(C(=O)C3COc4ccccc4O3)CC2)nc1 (centres undefined)	-	-	-	-	-	18.0	-	-
COC(=O)[C@]12CCCCC=C1N(Cc1ccc(OC)cc1)C(=O)[C@@H]2CC(=O)NCC12CC3CC(CC(C3)C1)C2	.	.	-	.	.	-	.	.
O=C(Nc1ccc(F)cc1F)c1cc(-c2ccc(Cl)cc2)nc2ccccc12	.	.	-	.	.	-	.	.
COC(=O)[C@]12C[C@H](CC(=O)N3CCN(C(=O)C4CC4)CC3)C(=O)N(Cc3cccc4ccccc34)C1=C[C@H](C(C)(C)C)O[C@@H]2C	.	.	-	.	.	-	.	.
CCOC(=O)N1C(=O)C[C@](Sc2ccc(OC)cc2)(C(=O)N2CCN(C(C)=O)CC2)[C@H]1c1ccc(OC)cc1	.	.	-	.	.	-	.	.
C[C@H]1C2CC(OC(=O)Nc3ccc(C#N)cc3)C(C2)[C@H]2CCCCN21 (some centres undefined)	.	.	-	.	.	-	.	.
COC(=O)[C@]12C[C@H](CC(=O)NCC34CC5CC(CC(C5)C3)C4)C(=O)N(Cc3ccco3)C1=C[C@H](C1CCCC1)O[C@@H]2C	.	.	-	.	.	-	.	.
COC(=O)[C@]12C[C@H](CC(=O)NCCCCc3ccccc3)C(=O)N(CCC3=CCCCC3)C1=C[C@H](C1CCCC1)O[C@@H]2C	.	.	-	.	.	-	.	.
O=C(NN=Cc1cccc(OCc2ccccc2)c1)c1cc(-c2ccc(Cl)cc2)n[nH]1	.	.	-	.	.	22	-	-
CCOC(=O)c1sc(N(Cc2ccccc2)C(=O)COC(=O)c2ccc(O)cc2)nc1C	-	-	-	-	-	26.9	-	-
Fc1ccccc1-c1nnc2c3ccccc3nc(N3CCOCC3)n12	-	-	-	-	-	15	-	-
Cc1ccc(C2CCC3(CCC(=O)N3CCO)CC2)cc1 (centres undefined)	.	.	-	.	.	20!	-	-
CCCCn1c(O)c(C(CC)=Nc2ccc3c(c2)CCC3)c(=O)[nH]c1=O	-	-	-	-	-	17	-	-
COC(=O)c1cc(-c2ccc(Cl)s2)c(=O)n2c1CCC2	.	.	-	.	.	-	.	.
CNc1ccc(/C=C2\CSc3ccccc3C2=O)cc1[N+](=O)[O-]	-	-	-	-	-	19	-	-
CC(=O)Nc1sc2c(c1-c1nc3ccccc3s1)CCN(C(C)C)C2	-	-	.	-	-	.	.	.
O=C(COc1ccccc1)Nc1cccc(-c2nc3cc4ccccc4cc3[nH]2)c1	-	-	-	-	-	86.5	-	24.6
SMILES	Keap1-Nrf2 PPI	LANA DNA inh	Tn7 DDE FP	RTF Ca sens inh	RTF Ca sens act	Tn6 DDE FP	DDE Tn6 FP ctr	Tn6 DDE conf
C=CCNC(=O)Nc1ccc2c(c1)[C@@]1(CC(=O)N(CC(C)C)C1c1ccccc1)C(=O)N2C (some centres undefined)	.	.	-	.	.	-	.	.
COc1ccc(-n2c(COc3ccccc3)nnc2SCc2nc3ccccc3[nH]2)cc1	.	.	-	.	.	18	-	-
Cc1ccc(S(=O)(=O)N2CN(Cc3ccco3)c3nc4ccccc4nc32)cc1	-	-	-	-	-	-	.	.
Nc1sccc1C(=O)c1ccccc1	.	.	-	.	.	15.5	-	-
C=CCn1c(O)c(C(CC)=Nc2ccccc2NC(=O)CC)c(=O)[nH]c1=O	-	-	-	-	-	-	.	.
C/C(=N\NC(=O)c1ccncc1)c1cc2ccccc2oc1=O	-	-	-	-	-	-	.	.
CCC(=O)N1CCC1(C)C(=O)Nc1ccc(Cl)c(Cl)c1 (centres undefined)	.	.	-	.	.	-	.	.
Cc1cccc(-c2cccc3c4c([nH]c23)[C@@H]2C[C@H](N(C)C(=O)NC3CCCCC3)[C@H]([C@H](C)O)CN2CC4)c1	.	.	-	.	.	-	.	.
COc1ccc(CNC(=O)C[C@H]2C[C@H](C(=O)N(C(C)C)C(C)C)[C@@]3(C)c4[nH]c5cc(CCC(=O)N(C)C)ccc5c4CCN3C2=O)cc1OC	-	-	-	-	-	-	.	.
COc1ccc(CN2C[C@H](COCc3ccccc3)Oc3cccc(Oc4ccc(C(C)C)cc4)c3S2(=O)=O)cc1	.	.	-	.	.	-	.	.
CCN(CC)c1ccc2nc3ccccc3[n+](CC)c2c1	-	-	.	-	-	.	.	.
CCOC(=O)C(=CNc1ccc(C)cc1C)C(=O)OCC	-	-	-	-	-	15	-	-
CC(C)CCNC(=O)C1CCN(S(=O)(=O)c2ccc3c(c2)CC(C)N3C(=O)C2CC2)CC1 (centres undefined)	-	-	-	-	-	-	.	.
Oc1ccc(C[C@H]2CN([C@@H](Cc3ccc(O)cc3)CN3CCC[C@@H]3CN3C(=S)NC[C@@H]3Cc3ccccc3)C(=S)N2CCc2ccccc2)cc1	.	.	-	.	.	-	.	.
O=C(CSc1nnc(Cc2cccs2)n1-c1ccccc1)Nc1ccccc1-c1ccccc1	.	.	-	.	.	-	.	.
CC1(c2ccccc2Cl)NC(=O)N(CC(=O)N2CCc3ccccc3C2)C1=O (centres undefined)	-	-	-	-	-	-	.	.
O=C1/C(=C\c2cc([N+](=O)[O-])ccc2O)SC(=S)N1Cc1ccc(Cl)cc1	-	-	-	-	134.7	17.2	-	-
O=C(NCc1ccccc1Cl)c1ccc(Cn2cc(C(F)(F)F)ccc2=O)cc1	-	-	-	-	-	-	.	.

Source: PubChem (several laboratories)
